Assay results: ChEMBL document CHEMBL4689842, “EUbOPEN Chemogenomics Library wave 1” (2021)

Experiments:
Fibroblast = experiment: Incucyte cell viability with human fibroblast; assay type: toxicity, cell-based; conditions: 10 µM, compound concentration 10 uM; also: filed as whole numbers so only -1 and 0 and 1 occur
HEK-293T = experiment: Multiplex assay against HEK293T; assay type: toxicity, cell-based; conditions: human;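 as to Population Tubulin-Different-Phenotype (%): share of the cells with healthy nuclei that show this phenotype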
Procedure, shortened: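 Four dyes were applied at seeding to live cells: Hoechst33342, BioTracker Green Microtubule Cytoskeleton Dye, MitoTracker Red and Annexin V Alexa Fluor 680. Imaging after compound addition used a CQ1 microscope at 37°C and 5% CO2. CellPathfinder machine-learning gating then sorted cells into Hoechst high-intensity objects or normal cells, normal cells into healthy, pyknosed or fragmented nuclei, and pyknosed cells into mitotic or apoptotic, with tubulin, mitochondrial-mass and membrane-permeability phenotypes given as per cents of healthy-nucleus cells.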

[1] = 12 h, 1 µM, compound concentration 1 uM, replicate 1
[2] = 12 h, 1 µM, compound concentration 1 uM, replicate 2
[3] = 12 h, 10 µM, compound concentration 10 uM, replicate 1
[4] = 12 h, 10 µM, compound concentration 10 uM, replicate 2
[5] = 24 h, 1 µM, compound concentration 1 uM, replicate 1
[6] = 24 h, 1 µM, compound concentration 1 uM, replicate 2
[7] = 24 h, 10 µM, compound concentration 10 uM, replicate 1
[8] = 24 h, 10 µM, compound concentration 10 uM, replicate 2
[9] = 48 h, 1 µM, compound concentration 1 uM, replicate 1
[10] = 48 h, 1 µM, compound concentration 1 uM, replicate 2
[11] = 48 h, 10 µM, compound concentration 10 uM, replicate 1
[12] = 48 h, 10 µM, compound concentration 10 uM, replicate 2

Oc1cccc(-c2nc(N3CCOCC3)c3oc4ncccc4c3n2)c1 [PI-103]
Growth Rate (Fibroblast; 0 h, replicate number 2, timepoint 0 hours): 0
Growth Rate (Fibroblast; 6 h, replicate number 1, timepoint 6 hours): 0
Growth Rate (Fibroblast; 12 h, replicate number 1, timepoint 12 hours): 0
Growth Rate (Fibroblast; 18 h, replicate number 1, timepoint 18 hours): 0
Growth Rate (Fibroblast; 24 h, replicate number 1, timepoint 24 hours): 0
Population Apoptotic (%) (HEK-293T; [1]): 58%
Population Fragmented Nuclei (%) (HEK-293T; [1]): 6%
Population Healthy Nuclei (%) (HEK-293T; [1]): 16%
Population Hoechst High Intensity Objects (%) (HEK-293T; [1]): 21%
Population Membrane Permeable-Phenotype (%) (HEK-293T; [1]): 2%
Population Mitochondria Different-Phenotype (%) (HEK-293T; [1]): 85%
Population Mitotic Cells (%) (HEK-293T; [1]): 41%
Population Normal (%) (HEK-293T; [1]): 78%
Population Pyknosed Nuclei (%) (HEK-293T; [1]): 77%
Population Tubulin-Different-Phenotype (%) (HEK-293T; [1]): 82%
Total Cell Count (HEK-293T; [1]): 269
Population Apoptotic (%) (HEK-293T; [2]): 51%
Population Fragmented Nuclei (%) (HEK-293T; [2]): 10%
Population Healthy Nuclei (%) (HEK-293T; [2]): 13%
Population Hoechst High Intensity Objects (%) (HEK-293T; [2]): 14%
Population Membrane Permeable-Phenotype (%) (HEK-293T; [2]): 10%
Population Mitochondria Different-Phenotype (%) (HEK-293T; [2]): 68%
Population Mitotic Cells (%) (HEK-293T; [2]): 48%
Population Normal (%) (HEK-293T; [2]): 85%
Population Pyknosed Nuclei (%) (HEK-293T; [2]): 76%
Population Tubulin-Different-Phenotype (%) (HEK-293T; [2]): 63%
Total Cell Count (HEK-293T; [2]): 161
Population Apoptotic (%) (HEK-293T; [3]): 72%
Population Fragmented Nuclei (%) (HEK-293T; [3]): 14%
Population Healthy Nuclei (%) (HEK-293T; [3]): 8%
Population Hoechst High Intensity Objects (%) (HEK-293T; [3]): 18%
Population Membrane Permeable-Phenotype (%) (HEK-293T; [3]): 11%
Population Mitochondria Different-Phenotype (%) (HEK-293T; [3]): 94%
Population Mitotic Cells (%) (HEK-293T; [3]): 27%
Population Normal (%) (HEK-293T; [3]): 81%
Population Pyknosed Nuclei (%) (HEK-293T; [3]): 77%
Population Tubulin-Different-Phenotype (%) (HEK-293T; [3]): 94%
Total Cell Count (HEK-293T; [3]): 269
Population Apoptotic (%) (HEK-293T; [4]): 64%
Population Fragmented Nuclei (%) (HEK-293T; [4]): 7%
Population Healthy Nuclei (%) (HEK-293T; [4]): 6%
Population Hoechst High Intensity Objects (%) (HEK-293T; [4]): 6%
Population Membrane Permeable-Phenotype (%) (HEK-293T; [4]): 27%
Population Mitochondria Different-Phenotype (%) (HEK-293T; [4]): 54%
Population Mitotic Cells (%) (HEK-293T; [4]): 35%
Population Normal (%) (HEK-293T; [4]): 93%
Population Pyknosed Nuclei (%) (HEK-293T; [4]): 85%
Population Tubulin-Different-Phenotype (%) (HEK-293T; [4]): 72%
Total Cell Count (HEK-293T; [4]): 172
Population Apoptotic (%) (HEK-293T; [5]): 47%
Population Fragmented Nuclei (%) (HEK-293T; [5]): 13%
Population Healthy Nuclei (%) (HEK-293T; [5]): 10%
Population Hoechst High Intensity Objects (%) (HEK-293T; [5]): 22%
Population Mitochondria Different-Phenotype (%) (HEK-293T; [5]): 78%
Population Mitotic Cells (%) (HEK-293T; [5]): 52%
Population Normal (%) (HEK-293T; [5]): 77%
Population Pyknosed Nuclei (%) (HEK-293T; [5]): 76%
Population Tubulin-Different-Phenotype (%) (HEK-293T; [5]): 86%
Total Cell Count (HEK-293T; [5]): 293
Population Apoptotic (%) (HEK-293T; [6]): 53%
Population Fragmented Nuclei (%) (HEK-293T; [6]): 9%
Population Healthy Nuclei (%) (HEK-293T; [6]): 26%
Population Hoechst High Intensity Objects (%) (HEK-293T; [6]): 15%
Population Membrane Permeable-Phenotype (%) (HEK-293T; [6]): 13%
Population Mitochondria Different-Phenotype (%) (HEK-293T; [6]): 59%
Population Mitotic Cells (%) (HEK-293T; [6]): 46%
Population Normal (%) (HEK-293T; [6]): 84%
Population Pyknosed Nuclei (%) (HEK-293T; [6]): 64%
Population Tubulin-Different-Phenotype (%) (HEK-293T; [6]): 64%
Total Cell Count (HEK-293T; [6]): 168
Population Apoptotic (%) (HEK-293T; [7]): 63%
Population Fragmented Nuclei (%) (HEK-293T; [7]): 18%
Population Healthy Nuclei (%) (HEK-293T; [7]): 8%
Population Hoechst High Intensity Objects (%) (HEK-293T; [7]): 17%
Population Membrane Permeable-Phenotype (%) (HEK-293T; [7]): 10%
Population Mitochondria Different-Phenotype (%) (HEK-293T; [7]): 100%
Population Mitotic Cells (%) (HEK-293T; [7]): 36%
Population Normal (%) (HEK-293T; [7]): 82%
Population Pyknosed Nuclei (%) (HEK-293T; [7]): 73%
Population Tubulin-Different-Phenotype (%) (HEK-293T; [7]): 90%
Total Cell Count (HEK-293T; [7]): 291
Population Apoptotic (%) (HEK-293T; [8]): 65%
Population Fragmented Nuclei (%) (HEK-293T; [8]): 11%
Population Healthy Nuclei (%) (HEK-293T; [8]): 11%
Population Hoechst High Intensity Objects (%) (HEK-293T; [8]): 16%
Population Membrane Permeable-Phenotype (%) (HEK-293T; [8]): 23%
Population Mitochondria Different-Phenotype (%) (HEK-293T; [8]): 70%
Population Mitotic Cells (%) (HEK-293T; [8]): 34%
Population Normal (%) (HEK-293T; [8]): 83%
Population Pyknosed Nuclei (%) (HEK-293T; [8]): 76%
Population Tubulin-Different-Phenotype (%) (HEK-293T; [8]): 88%
Total Cell Count (HEK-293T; [8]): 175
Population Apoptotic (%) (HEK-293T; [9]): 56%
Population Fragmented Nuclei (%) (HEK-293T; [9]): 23%
Population Healthy Nuclei (%) (HEK-293T; [9]): 4%
Population Hoechst High Intensity Objects (%) (HEK-293T; [9]): 22%
Population Membrane Permeable-Phenotype (%) (HEK-293T; [9]): 9%
Population Mitochondria Different-Phenotype (%) (HEK-293T; [9]): 72%
Population Mitotic Cells (%) (HEK-293T; [9]): 43%
Population Normal (%) (HEK-293T; [9]): 77%
Population Pyknosed Nuclei (%) (HEK-293T; [9]): 71%
Population Tubulin-Different-Phenotype (%) (HEK-293T; [9]): 63%
Total Cell Count (HEK-293T; [9]): 297
Population Apoptotic (%) (HEK-293T; [10]): 50%
Population Fragmented Nuclei (%) (HEK-293T; [10]): 12%
Population Healthy Nuclei (%) (HEK-293T; [10]): 55%
Population Hoechst High Intensity Objects (%) (HEK-293T; [10]): 14%
Population Membrane Permeable-Phenotype (%) (HEK-293T; [10]): 7%
Population Mitochondria Different-Phenotype (%) (HEK-293T; [10]): 63%
Population Mitotic Cells (%) (HEK-293T; [10]): 50%
Population Normal (%) (HEK-293T; [10]): 85%
Population Pyknosed Nuclei (%) (HEK-293T; [10]): 31%
Population Tubulin-Different-Phenotype (%) (HEK-293T; [10]): 88%
Total Cell Count (HEK-293T; [10]): 185
Population Apoptotic (%) (HEK-293T; [11]): 55%
Population Fragmented Nuclei (%) (HEK-293T; [11]): 29%
Population Healthy Nuclei (%) (HEK-293T; [11]): 7%
Population Hoechst High Intensity Objects (%) (HEK-293T; [11]): 17%
Population Membrane Permeable-Phenotype (%) (HEK-293T; [11]): 0%
Population Mitochondria Different-Phenotype (%) (HEK-293T; [11]): 94%
Population Mitotic Cells (%) (HEK-293T; [11]): 44%
Population Normal (%) (HEK-293T; [11]): 82%
Population Pyknosed Nuclei (%) (HEK-293T; [11]): 63%
Population Tubulin-Different-Phenotype (%) (HEK-293T; [11]): 84%
Total Cell Count (HEK-293T; [11]): 307
Population Apoptotic (%) (HEK-293T; [12]): 78%
Population Fragmented Nuclei (%) (HEK-293T; [12]): 10%
Population Healthy Nuclei (%) (HEK-293T; [12]): 18%
Population Hoechst High Intensity Objects (%) (HEK-293T; [12]): 22%
Population Membrane Permeable-Phenotype (%) (HEK-293T; [12]): 8%
Population Mitochondria Different-Phenotype (%) (HEK-293T; [12]): 80%
Population Mitotic Cells (%) (HEK-293T; [12]): 21%
Population Normal (%) (HEK-293T; [12]): 77%
Population Pyknosed Nuclei (%) (HEK-293T; [12]): 71%
Population Tubulin-Different-Phenotype (%) (HEK-293T; [12]): 88%
Total Cell Count (HEK-293T; [12]): 177
